This passage reports Ki, inhibition and IC50 results from ChEMBL document CHEMBL3124809, “Back pocket flexibility provides group II p21-activated kinase (PAK) selectivity for type I 1/2 kinase inhibitors” (J Med Chem, 2014).

pIC50, pKi: −log10 of the molar value.

For test [1], the target named is T1, Serine/threonine-protein kinase PAK 4 (Homo sapiens, UniProt O96013). The experiment in a line: Binding affinity to N-terminal GST-tagged recombinant human PAK4 kinase domain expressed in Escherichia coli using KKRNRRLSVA as substrate preincubated for 10 mins followed by ATP addition measured after 60 mins by FRET-based Z'Lyte assay.
Target sequence in this assay (O96013 whole entry, the tested form may be a part): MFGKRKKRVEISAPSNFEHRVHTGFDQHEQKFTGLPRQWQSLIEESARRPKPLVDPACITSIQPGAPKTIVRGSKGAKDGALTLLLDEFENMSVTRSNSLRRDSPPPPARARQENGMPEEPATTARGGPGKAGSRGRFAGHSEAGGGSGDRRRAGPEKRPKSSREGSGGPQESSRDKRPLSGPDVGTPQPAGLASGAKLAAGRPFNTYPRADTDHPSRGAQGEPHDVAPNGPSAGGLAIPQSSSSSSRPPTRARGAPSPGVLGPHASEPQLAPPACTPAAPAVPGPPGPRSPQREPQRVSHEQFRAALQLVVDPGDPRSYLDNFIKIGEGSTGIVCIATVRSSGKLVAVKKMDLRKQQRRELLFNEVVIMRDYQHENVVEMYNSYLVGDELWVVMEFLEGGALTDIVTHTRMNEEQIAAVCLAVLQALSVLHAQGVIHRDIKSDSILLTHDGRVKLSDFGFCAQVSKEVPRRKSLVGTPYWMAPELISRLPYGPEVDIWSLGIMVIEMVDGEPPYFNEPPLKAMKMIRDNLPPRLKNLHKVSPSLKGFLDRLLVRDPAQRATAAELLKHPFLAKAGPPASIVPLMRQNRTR
For test [2], the target named is Serine/threonine-protein kinase PAK 1 (Homo sapiens, UniProt Q13153). The experiment in a line: Binding affinity to N-terminal GST-His-tagged recombinant human PAK1 kinase domain expressed in Escherichia coli BL21 using KKRNRRLSVA as sustrate preincubated for 10 mins followed by ATP addition measured after 60 mins by FRET-based Z'Lyte assay.
Sequence of Serine/threonine-protein kinase PAK 1 (Q13153 whole entry, the tested form may be a part): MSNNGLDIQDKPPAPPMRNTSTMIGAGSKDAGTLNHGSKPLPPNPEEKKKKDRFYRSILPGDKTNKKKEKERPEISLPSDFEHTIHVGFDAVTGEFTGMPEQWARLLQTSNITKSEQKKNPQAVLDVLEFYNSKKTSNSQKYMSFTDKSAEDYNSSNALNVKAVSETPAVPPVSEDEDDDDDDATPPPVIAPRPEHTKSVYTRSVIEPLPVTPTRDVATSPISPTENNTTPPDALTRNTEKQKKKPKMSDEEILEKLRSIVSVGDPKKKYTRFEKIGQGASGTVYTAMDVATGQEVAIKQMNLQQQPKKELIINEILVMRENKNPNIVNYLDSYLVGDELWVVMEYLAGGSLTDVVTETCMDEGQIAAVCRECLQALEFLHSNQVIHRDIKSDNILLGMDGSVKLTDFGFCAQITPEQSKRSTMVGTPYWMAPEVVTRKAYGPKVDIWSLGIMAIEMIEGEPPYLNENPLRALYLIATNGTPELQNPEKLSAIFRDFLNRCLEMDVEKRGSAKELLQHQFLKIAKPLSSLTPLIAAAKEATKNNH
The target of test [3] is T1, Serine/threonine-protein kinase PAK 4. The experiment in a line: Inhibition of PAK4 (unknown origin) at 1 uM.
Target sequence in this assay (O96013 whole entry, looked up, the tested form may be a part): as the sequence (O96013 whole entry, the tested form may be a part) above
Test [4] addresses Mitogen-activated protein kinase kinase kinase kinase 4 (Homo sapiens) (UniProt O95819). The test can be described thus: Inhibition of MAP4K4 (unknown origin) at 1 uM.
Test [5] concerns the target Mitogen-activated protein kinase kinase kinase 14 (Homo sapiens) (UniProt Q99558). The experiment in a line: Inhibition of NIK (unknown origin) at 1 uM.
Test [6] concerns the target Mitogen-activated protein kinase kinase kinase kinase 5 (Homo sapiens) (UniProt Q9Y4K4). The experiment in a line: Inhibition of KHS1 (unknown origin) at 1 uM.
Test [7] concerns the target T2, Tyrosine-protein kinase JAK3 (Homo sapiens) (UniProt P52333).
T2 sequence (whole entry): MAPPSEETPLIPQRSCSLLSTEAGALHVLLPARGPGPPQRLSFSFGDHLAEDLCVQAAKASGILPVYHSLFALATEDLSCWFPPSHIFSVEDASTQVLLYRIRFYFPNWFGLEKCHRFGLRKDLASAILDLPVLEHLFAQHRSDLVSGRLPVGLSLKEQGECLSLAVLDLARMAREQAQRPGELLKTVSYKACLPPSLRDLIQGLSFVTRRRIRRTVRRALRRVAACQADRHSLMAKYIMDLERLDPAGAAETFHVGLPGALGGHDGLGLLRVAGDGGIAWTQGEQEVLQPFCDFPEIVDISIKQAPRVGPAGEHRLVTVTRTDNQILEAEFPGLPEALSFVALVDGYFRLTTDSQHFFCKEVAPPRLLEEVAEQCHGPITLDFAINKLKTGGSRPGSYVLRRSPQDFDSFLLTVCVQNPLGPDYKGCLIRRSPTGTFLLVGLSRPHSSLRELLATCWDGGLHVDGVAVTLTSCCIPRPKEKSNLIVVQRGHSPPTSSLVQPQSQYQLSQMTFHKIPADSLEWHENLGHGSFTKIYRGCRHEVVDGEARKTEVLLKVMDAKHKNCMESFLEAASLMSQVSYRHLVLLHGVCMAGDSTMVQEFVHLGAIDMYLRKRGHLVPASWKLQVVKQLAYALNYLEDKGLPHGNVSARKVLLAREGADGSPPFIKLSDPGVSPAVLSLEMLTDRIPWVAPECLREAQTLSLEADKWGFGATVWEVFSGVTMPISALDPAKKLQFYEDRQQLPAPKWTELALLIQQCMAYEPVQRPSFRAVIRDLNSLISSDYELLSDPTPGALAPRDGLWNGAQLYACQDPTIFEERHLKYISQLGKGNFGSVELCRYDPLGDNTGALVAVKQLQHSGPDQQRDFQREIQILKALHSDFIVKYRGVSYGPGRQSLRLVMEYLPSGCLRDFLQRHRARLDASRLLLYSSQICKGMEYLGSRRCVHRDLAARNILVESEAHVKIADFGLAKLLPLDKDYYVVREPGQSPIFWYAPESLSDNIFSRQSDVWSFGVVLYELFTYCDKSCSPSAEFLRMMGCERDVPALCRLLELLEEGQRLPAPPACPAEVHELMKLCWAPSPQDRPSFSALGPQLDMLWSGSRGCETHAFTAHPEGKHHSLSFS
The experiment in a line: Inhibition of JAK3 (unknown origin) at 1 uM.

For test [8], the target named is Misshapen-like kinase 1 (Homo sapiens) (UniProt Q8N4C8). The test can be described thus: Inhibition of MINK1 (unknown origin) at 1 uM.
Sequence of Misshapen-like kinase 1 (Homo sapiens) (Q8N4C8 whole entry, looked up): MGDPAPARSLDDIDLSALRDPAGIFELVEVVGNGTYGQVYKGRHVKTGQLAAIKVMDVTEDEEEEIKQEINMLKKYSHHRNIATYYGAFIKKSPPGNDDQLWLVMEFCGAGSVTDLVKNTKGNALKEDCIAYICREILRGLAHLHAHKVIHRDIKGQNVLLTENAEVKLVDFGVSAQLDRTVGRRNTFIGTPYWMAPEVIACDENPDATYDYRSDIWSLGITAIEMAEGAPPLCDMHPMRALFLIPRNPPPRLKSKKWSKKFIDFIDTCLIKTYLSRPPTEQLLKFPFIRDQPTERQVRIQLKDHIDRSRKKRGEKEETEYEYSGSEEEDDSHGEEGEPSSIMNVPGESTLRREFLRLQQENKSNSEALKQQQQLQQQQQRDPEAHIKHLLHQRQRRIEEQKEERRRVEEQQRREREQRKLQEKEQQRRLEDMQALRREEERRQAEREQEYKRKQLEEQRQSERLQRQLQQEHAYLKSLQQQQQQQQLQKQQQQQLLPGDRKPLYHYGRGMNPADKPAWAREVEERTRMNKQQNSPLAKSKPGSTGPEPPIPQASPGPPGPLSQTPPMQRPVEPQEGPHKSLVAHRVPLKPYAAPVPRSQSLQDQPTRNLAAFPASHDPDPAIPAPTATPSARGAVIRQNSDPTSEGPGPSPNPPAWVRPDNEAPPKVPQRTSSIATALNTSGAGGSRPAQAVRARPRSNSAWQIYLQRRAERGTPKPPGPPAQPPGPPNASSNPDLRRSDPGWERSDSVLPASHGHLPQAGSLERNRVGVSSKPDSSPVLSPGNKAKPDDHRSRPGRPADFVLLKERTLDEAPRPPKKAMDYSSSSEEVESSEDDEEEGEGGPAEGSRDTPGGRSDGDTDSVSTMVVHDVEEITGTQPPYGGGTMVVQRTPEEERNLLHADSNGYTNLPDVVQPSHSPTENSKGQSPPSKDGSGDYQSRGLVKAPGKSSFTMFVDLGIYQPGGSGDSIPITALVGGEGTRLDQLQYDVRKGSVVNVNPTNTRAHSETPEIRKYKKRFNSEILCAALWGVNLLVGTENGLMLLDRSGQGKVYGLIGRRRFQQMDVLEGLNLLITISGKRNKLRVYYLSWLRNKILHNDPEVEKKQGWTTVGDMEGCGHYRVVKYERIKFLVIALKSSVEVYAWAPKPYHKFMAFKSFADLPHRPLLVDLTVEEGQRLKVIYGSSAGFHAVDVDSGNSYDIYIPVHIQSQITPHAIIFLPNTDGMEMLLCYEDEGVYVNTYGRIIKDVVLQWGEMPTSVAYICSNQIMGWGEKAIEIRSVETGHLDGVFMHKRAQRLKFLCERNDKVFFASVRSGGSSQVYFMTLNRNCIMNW
For test [9], the target named is T1, Serine/threonine-protein kinase PAK 4. The note with it: 10 uM.
Target sequence in this assay (O96013 whole entry, looked up, the tested form may be a part): as the sequence (O96013 whole entry, the tested form may be a part) above
The target in test [10] is Misshapen-like kinase 1 (Homo sapiens) (UniProt Q8N4C8). The experiment in a line: Inhibition of MINK1 (unknown origin) at 10 uM.
Test [11] has as its target Mitogen-activated protein kinase kinase kinase kinase 4 (Homo sapiens) (UniProt O95819). The test can be described thus: Inhibition of MAP4K4 (unknown origin) at 10 uM.
The target of test [12] is T2, Tyrosine-protein kinase JAK3 (Homo sapiens). The test can be described thus: Inhibition of JAK3 (unknown origin) at 10 uM.
The target in test [13] is Mitogen-activated protein kinase kinase kinase 14 (Homo sapiens) (UniProt Q99558). The experiment in a line: Inhibition of NIK (unknown origin) at 10 uM.
For test [14], the target named is Mitogen-activated protein kinase kinase kinase kinase 5 (Homo sapiens) (UniProt Q9Y4K4). The test can be described thus: Inhibition of KHS1 (unknown origin) at 10 uM.
Sequence of Mitogen-activated protein kinase kinase kinase kinase 5 (Homo sapiens) (Q9Y4K4 whole entry, looked up): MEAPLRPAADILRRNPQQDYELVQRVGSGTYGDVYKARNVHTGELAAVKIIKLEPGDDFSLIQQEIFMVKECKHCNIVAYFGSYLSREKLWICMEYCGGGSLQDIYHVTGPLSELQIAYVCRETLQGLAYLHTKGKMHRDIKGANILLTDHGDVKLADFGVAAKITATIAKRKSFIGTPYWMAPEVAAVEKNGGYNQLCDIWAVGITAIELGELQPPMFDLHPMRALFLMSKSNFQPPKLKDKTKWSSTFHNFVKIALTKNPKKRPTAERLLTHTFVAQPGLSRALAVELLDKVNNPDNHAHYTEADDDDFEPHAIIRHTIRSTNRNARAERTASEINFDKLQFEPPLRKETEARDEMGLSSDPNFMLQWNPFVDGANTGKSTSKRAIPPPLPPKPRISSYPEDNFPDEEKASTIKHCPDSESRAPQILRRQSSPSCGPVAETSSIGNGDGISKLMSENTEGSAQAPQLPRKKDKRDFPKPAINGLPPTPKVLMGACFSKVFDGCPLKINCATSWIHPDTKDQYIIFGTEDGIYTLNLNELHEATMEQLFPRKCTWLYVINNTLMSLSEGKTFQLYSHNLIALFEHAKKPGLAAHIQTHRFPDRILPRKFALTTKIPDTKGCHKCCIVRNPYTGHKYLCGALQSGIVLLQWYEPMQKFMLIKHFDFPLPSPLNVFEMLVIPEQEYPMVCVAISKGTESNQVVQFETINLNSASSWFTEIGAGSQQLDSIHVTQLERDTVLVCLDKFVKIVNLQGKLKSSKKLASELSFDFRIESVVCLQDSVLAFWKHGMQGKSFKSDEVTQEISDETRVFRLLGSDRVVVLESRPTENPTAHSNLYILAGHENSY
Test [15] is described as follows: Cytotoxicity against human MDA-MB-436 cells assessed as reduction in cell viability after 24 to 48 hrs by Celltiter-glo luminescence assay. It counts as functional, cell-based. Summed up:
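Cells sparsely plated in 96-well plates and allowed to adhere, then given DMSO or compound (0.1, 1, 10, 50 μM) for 24 and 48 h. Metabolically active cells quantified by CellTiter-Glo luminescence. MDA-MB-436 grown in DMEM/10% FBS; MCF10A PIK3CA (one endogenous H1047R allele) in DMEM/F12 with 5% horse serum, insulin, hydrocortisone.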
A general note: In ATP-based viability assays light output follows the ATP content of the culture.

Sequence of Mitogen-activated protein kinase kinase kinase kinase 4 (Homo sapiens) (O95819 2-1239 limits assumed): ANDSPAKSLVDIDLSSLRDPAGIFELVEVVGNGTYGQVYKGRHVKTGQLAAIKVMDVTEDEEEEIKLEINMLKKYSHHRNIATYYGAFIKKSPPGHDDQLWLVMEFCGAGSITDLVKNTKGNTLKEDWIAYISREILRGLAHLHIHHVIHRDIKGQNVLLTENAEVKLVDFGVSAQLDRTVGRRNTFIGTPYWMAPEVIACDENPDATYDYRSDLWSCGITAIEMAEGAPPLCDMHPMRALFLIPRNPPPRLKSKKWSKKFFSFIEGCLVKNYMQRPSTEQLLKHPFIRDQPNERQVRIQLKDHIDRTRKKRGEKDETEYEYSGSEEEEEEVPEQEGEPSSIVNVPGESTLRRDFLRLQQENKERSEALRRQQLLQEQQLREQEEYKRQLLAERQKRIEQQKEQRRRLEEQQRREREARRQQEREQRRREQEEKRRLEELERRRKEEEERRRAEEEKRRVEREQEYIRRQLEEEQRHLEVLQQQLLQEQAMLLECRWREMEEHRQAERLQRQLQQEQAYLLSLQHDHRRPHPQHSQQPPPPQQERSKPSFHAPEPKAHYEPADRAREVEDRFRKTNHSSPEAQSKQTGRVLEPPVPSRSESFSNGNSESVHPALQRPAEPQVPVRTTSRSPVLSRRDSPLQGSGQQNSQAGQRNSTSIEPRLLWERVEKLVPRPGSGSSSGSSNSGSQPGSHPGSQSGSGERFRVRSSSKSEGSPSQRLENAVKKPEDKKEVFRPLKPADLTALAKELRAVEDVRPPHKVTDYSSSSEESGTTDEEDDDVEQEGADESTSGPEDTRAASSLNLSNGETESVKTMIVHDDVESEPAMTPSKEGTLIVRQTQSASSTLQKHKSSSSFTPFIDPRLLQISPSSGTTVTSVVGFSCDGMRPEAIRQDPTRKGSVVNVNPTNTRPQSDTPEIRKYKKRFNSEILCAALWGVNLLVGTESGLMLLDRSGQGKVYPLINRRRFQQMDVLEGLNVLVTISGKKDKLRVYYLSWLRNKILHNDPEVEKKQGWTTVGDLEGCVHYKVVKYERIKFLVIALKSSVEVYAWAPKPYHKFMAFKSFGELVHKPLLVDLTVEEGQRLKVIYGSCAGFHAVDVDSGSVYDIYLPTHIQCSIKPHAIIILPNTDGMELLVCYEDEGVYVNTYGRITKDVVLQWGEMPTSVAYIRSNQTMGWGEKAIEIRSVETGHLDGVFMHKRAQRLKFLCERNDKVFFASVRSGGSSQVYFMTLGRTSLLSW

`CC(C)(O)C#Cc1ccc2cnn(-c3cc(N)ncn3)c2c1`: the results for the pKi in test [1] and in test [2] were 5.89 and less than 5.35, respectively.
Take `Cc1nc2ccc(C#CC3(O)CCCCC3)cc2n1-c1ncnc(N)n1`: in test [1], the pKi (commonly −log10 of the Ki, conventionally taken in molar units) is 7.17. The inhibition (commonly the drop in the measured response relative to a control, in per cent) is 91% in test [3]; 4% in test [4]; 56% in [5]; 44% in test [6]; -2% in test [7]; 6% in test [8].
Turning to `Cc1nc2ccc(C#C[C@@]3(O)C[C@@H]4CC[C@H]3C4)cc2n1-c1ncnc(N)n1` (racemic), the values for the pKi in test [1] and in test [2] were 6.72 and less than 5.35, respectively.
As for `Cc1nc2ccc(C#CC3(O)CCCOC3)cc2n1-c1ncnc(N)n1` (racemic), the figures for the pKi in test [1] and in test [2] were less than 5.54 and less than 5.35, respectively.
For the molecule `Cc1nc2ccc(C#CC(C)(O)CC3CC3)cc2n1-c1ncnc(N)n1` (racemic), the figures for the pKi in [1] and in test [2] were 6.17 and less than 5.35, respectively.
In the case of `Cc1nc2ccc(C#CC(C)(O)CO)cc2n1-c1ncnc(N)n1` (racemic), the pKi in test [1] was less than 5.54; in test [2] it was less than 5.35.
For `COCCNc1nc2ccc(C#CC(C)(C)O)cc2n1-c1ccnc(N)n1`, the pKi in test [1] is 6.85; in test [2], less than 5.35. The inhibition in [9] came to 97%; in test [10] it was 32%; in test [11], 40%; in [12], 31%; in test [13] it was 84%; in [14], 88%.
Consider `Cc1nc2ccc(C#C[C@@](C)(O)c3nccs3)cc2n1-c1ncnc(N)n1`, for which the pKi in [1] was 6.22; in test [2], less than 5.35.
For `CCNc1nc2ccc(C#CC(C)(C)O)cc2n1-c1ncnc(N)n1` the same measures were 7.22 and less than 5.35.
As to `Cc1nc(Nc2n[nH]c3c2CN(C(=O)N[C@H](CN(C)C)c2ccccc2)C3(C)C)c2sccc2n1` [PF-03758309], the pIC50 (as a rule, the negative decadic logarithm of the IC50, by convention in mol/L) in [15] was 9.10.
For the molecule `Cc1nc2ccc(C#CC(C)(C)CO)cc2n1-c1ncnc(N)n1`, the pKi in test [1] is less than 5.54; in test [2], less than 5.35.
For `CC(C)(O)C#Cc1ccc2cnn(-c3ccnc(N)n3)c2c1`, the pKi in test [1] is 6.92; in test [2] it was less than 5.35.
For `Cc1cc([C@](C)(O)C#Cc2ccc3nc(C)n(-c4ncnc(N)n4)c3c2)no1` the same measures were 7.49 and less than 5.35.
In the case of `Cc1nc2ccc(C#CC(C)(C)O)cc2n1-c1ncnc(N)n1`, the values for the pKi in test [1] and in [2] were 6.30 and 4.82, respectively. For the same molecule, the inhibition in test [3] stood at 34%; in test [4], 31%; in test [5] it was 68%; in test [6] it was 81%; in test [7] it was 2%; in test [8], 27%.
In the case of `Cc1nc2ccc(C#CC3(O)COC3)cc2n1-c1ncnc(N)n1`, the pKi in test [1] was less than 5.54; in [2], less than 5.35.
In the case of `Cc1nc2ccc(C#CC(C)(O)c3ncccn3)cc2n1-c1ncnc(N)n1` (racemic), the values for the pKi in [1] and in [2] were less than 5.54 and less than 5.35, respectively.
